# Screening data as filed in PubChem BioAssay.
# MC4R barr agon: agonists of human melanocortin 4 receptor (MC4R) beta-arrestin | activation, % at 8.9 µM | 360,000 tested, 0.98% active | U2OS MC4R beta-arrestin complementation, luminescence; percent of melanotan II response, DMSO zero | P32245;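 active = activation above a per-plate cutoff, the mean activation of sample wells on that plate plus 3 SD, cut at about 8% in these data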
# Beta2AR agonist: activates human beta-2 adrenergic receptor causing internalization; P07550; Am2.2-beta2AR cells, FAP receptor internalization, flow cytometry; response, % (test concentration not listed); 340,000 tested, 0.43% active;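 active = response above a set limit, near 3 SD of response in nonfluorescent compounds, cut at about 42% in these data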
# Target sequence (P07550 whole entry, looked up): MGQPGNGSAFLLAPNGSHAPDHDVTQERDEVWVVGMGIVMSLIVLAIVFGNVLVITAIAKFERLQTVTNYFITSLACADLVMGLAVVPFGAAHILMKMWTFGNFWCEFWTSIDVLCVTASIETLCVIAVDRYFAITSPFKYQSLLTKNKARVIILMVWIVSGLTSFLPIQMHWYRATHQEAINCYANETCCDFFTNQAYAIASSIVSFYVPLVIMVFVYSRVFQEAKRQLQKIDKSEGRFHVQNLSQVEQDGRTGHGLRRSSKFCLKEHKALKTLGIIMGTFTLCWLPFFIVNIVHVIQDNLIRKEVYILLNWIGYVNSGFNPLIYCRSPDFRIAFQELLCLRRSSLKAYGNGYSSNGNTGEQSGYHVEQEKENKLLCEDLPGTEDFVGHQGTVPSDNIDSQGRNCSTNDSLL
# HTR2A ag: agonists of mouse serotonin 5-HT2A receptor (HTR2A); activation, % at 7.6 µM; P35363; CHO-K1 mHTR2A beta-arrestin complementation, luminescence; percent of 30 µM serotonin response; 360,000 tested, 0.66% active;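 active = activation above a run cutoff, the mean activation of all tested compounds plus 3 SD, cut at about 14% in these data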;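 also: 0% = plate median of compound wells and 100% = 30 µM serotonin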
# MC4R antagonist: antagonists of human melanocortin 4 receptor (MC4R); MC4R-expressing cells, MTII-stimulated cAMP, LANCE TR-FRET; inhibition, % at 6.5 µM; 360,000 tested, 0.48% active; AID 540295;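 active = inhibition above its plate's cutoff, the mean of tested wells on that plate plus 3 SD, cut at about 29% in these data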;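 also: 0% = Melanotan II alone and 100% = Melanotan II plus saturating MCL0020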
#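 System: U2OS-MC4R stable cell line; Technique: Eu-cAMP/anti-cAMP TR-FRET, emission 671 nm; Repeats: single well per compound; Also added: Melanotan II; Dosing: one concentration, 6.5 µM nominal; Schedule: 30-min compound, 1-h challenge, 1-h detection, room temperature.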
# TAAR1 agonist: human TAAR1 agonism. AID 624467. CHO RD-HGA16 TAAR1, Fluo-8 calcium fluorescence; vehicle wells 0%, saturating PEA agonist 100%. 360,000 tested, 0.99% active. Q96RJ0. activation, % at 3 µM;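 active = activation above the mean activation of all test compounds in the run plus 3 SD, cut at about 38% in these data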
# Target sequence (Q96RJ0 whole entry, looked up): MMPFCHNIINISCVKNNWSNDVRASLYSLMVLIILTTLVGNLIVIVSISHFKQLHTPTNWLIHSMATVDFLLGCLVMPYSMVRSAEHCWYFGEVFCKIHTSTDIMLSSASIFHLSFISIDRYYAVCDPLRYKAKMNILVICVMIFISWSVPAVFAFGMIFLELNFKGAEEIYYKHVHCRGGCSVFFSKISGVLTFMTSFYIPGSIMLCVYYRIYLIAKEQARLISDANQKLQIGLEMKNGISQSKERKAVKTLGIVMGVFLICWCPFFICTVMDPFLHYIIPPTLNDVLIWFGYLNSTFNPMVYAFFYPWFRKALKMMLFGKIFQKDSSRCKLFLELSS
#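 Benchmarks: low control DMSO, high control PEA (EC100); System: CHO RD-HGA16 cells carrying human TAAR1 plus Gα16; Detection: Fluo-8 fluorescence, 5 s baseline then 140 s kinetic read; Schedule: 17-24 h plating, Fluo-8 75 min 37 °C, 30 min RT; Read-out basis: % activation from peak over basal fluorescence ratio, DMSO-to-PEA scaled.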
# TAAR1 antagonist: human TAAR1 antagonism | Q96RJ0 | CHO RD-HGA16 TAAR1, Fluo-8 calcium fluorescence, antagonist | inhibition, % at 3 µM | 360,000 tested, 1.5% active;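 active = inhibition above a per-plate cutoff, the mean inhibition of test compounds on that plate plus 3 SD, cut at about 49% in these data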;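 also: 0% = DMSO plus EC80 beta-PEA response and 100% = DMSO alone without agonist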
#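 Test system: hTAAR1-expressing CHO RD-HGA16 cells, Gα16-coupled; Probe or stimulus: EC80 β-phenethylamine stimulus; Compound dosing: single nominal final test compound concentration of 3 µM; Timing: 140 s kinetic read after compound, 140 s after agonist; Signal: Fluo-8 calcium-sensitive fluorescence; Measure: % inhibition of agonist calcium response; Controls: DMSO and EC80 PEA controls.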
# TAAR1 nonsel count: nonselective antagonist in TAAR1 antagonist counter-screen; shares compounds with TAAR1 antagonist; counterscreen cell line, calcium fluorescence, antagonist mode; inhibition, % at 3 µM; 2,400 tested, 77% active; in the data active = inhibition above about 22%;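 also: CHO-Ga16 host cells stimulated with ATP at an EC80 level; 0% = agonist EC80 plus vehicle and 100% = vehicle without agonist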
# TAAR1 ant conf: human TAAR1 antagonism, confirmed; shares compounds with TAAR1 antagonist; 2,400 tested, 40% active; inhibition, % at 3 µM; TAAR1-expressing cells, fluorescence antagonist read-out; in the data active = inhibition above about 49%;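 also: CHO-Ga16 host cells challenged with agonist PEA near its EC80; 0% = agonist at EC80 plus vehicle and 100% = vehicle with no agonist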
# Ga16 nonsel ag: counter-screen for TAAR1 antagonists: nonselective Ga16 agonists; shares compounds with TAAR1 antagonist; Ga16-expressing cells, calcium fluorescence, agonist counterscreen; activation, % at 3 µM; 2,400 tested, 18% active; in the data active = activation above about 12%;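 also: 0% = vehicle wells and 100% = saturating stimulus response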
# TAAR1 ag counter: counter-screen for human TAAR1 antagonists: TAAR1 agonists. shares compounds with TAAR1 antagonist. hTAAR1 cell line, fluorescence activation, agonist mode. activation, % at 3 µM. 2,400 tested, 2% active. AID 651955; in the data active = activation above about 37%;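 also: CHO cells stably expressing TAAR1 with calcium dye readout; 0% = DMSO vehicle and 100% = full agonist response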
# * marks the source's active call; other numbers are inactive results; . = no result shown. Only some compounds are listed: those with a hit (about 4.3% of all), similar ones and a draw of the others.
SMILES,MC4R barr agon,Beta2AR agonist,HTR2A ag,MC4R antagonist,TAAR1 agonist,TAAR1 antagonist,TAAR1 nonsel count,TAAR1 ant conf,Ga16 nonsel ag,TAAR1 ag counter
COc1ccc(C2=NOC(C(=O)N3CCN(c4ccccc4OC)CC3)C2)cc1 (configuration not stated),0.8,10.8,0.3,6.5,9.9,50.9*,21.1,23.1,7.9,8.3
CCCc1ccc(-c2cc(NC(=O)Cc3c[nH]c4ccccc34)ccc2Nc2cccnc2)cc1,.,.,.,.,-0.7,12.8,.,.,.,.
COc1ccc(-c2cccc3[nH]c4c(c23)CCN2C(=O)[C@H]3[C@H](C)ON(C)[C@H]3C[C@@H]42)cc1,.,.,.,.,8.6,49.7*,21.8*,32.7,8.0,7.7
CCCCCc1c(C)[nH]c2nc3ccccc3n2c1=O,-0.2,-20.9,-0.7,7.4,5.1,-6.5,.,.,.,.
COC(=O)CSc1nc2ccc(NC(=O)c3ccccc3C(=O)N3CCOCC3)cc2s1,-2.6,17.4,3.3,14.3,22.4,54.8*,24.4*,50.3*,9.2,7.7
CCc1nn(CC(=O)N2CC(C)CC(C)C2)c(=O)c2cccn12 (configuration not stated),-2.0,-0.4,9.1,-0.3,8.2,-15.0,.,.,.,.
CCOC(=O)C1=C(COC(=O)/C=C/c2cccc([N+](=O)[O-])c2)NC(=O)NC1C (configuration not stated),-2.0,15.6,-0.4,3.3,24.0,58.4*,20.9,56.3*,14.7*,19.8
COc1ccccc1CN(Cc1nc2ccccc2c(=O)[nH]1)S(=O)(=O)c1ccc(C)cc1,.,1.0,.,.,1.2,52.7*,14.5,37.9,7.6,10.5
COc1cc(/C=N/NC(=O)C(=O)/C=C2\NC(C)(C)Cc3ccccc32)ccc1O,6.1,11.2,3.6,21.2,0.7,52.4*,23.0*,32.5,6.0,10.9
O=C(NCc1ccc2c(c1)OCO2)C1CCC(CNS(=O)(=O)c2ccc(Cl)cc2)CC1 (configuration not stated),-0.5,40.2,0.5,1.0,8.8,49.4*,13.7,23.6,4.1,9.5
Cc1ccc(S(=O)(=O)N2CCC(=O)N([C@H](COC(=O)Nc3ccccc3)Cc3ccccc3)CC2)cc1,.,.,-3.2,.,-0.6,-8.0,.,.,.,.
CC(C)(C)NC(=O)NC(=O)COC(=O)Cc1coc2ccc3ccccc3c12,1.5,-5.3,1.5,1.0,6.7,52.4*,24.1*,27.8,4.3,2.3
O=C(Cc1c[nH]c2ccccc12)Nc1ccc(Nc2cccnc2)c(Br)c1,.,.,.,.,2.4,42.3,.,.,.,.
COc1ccc(NC(=O)[C@@H]2CC=C[C@@H]3CCN(Cc4ccccc4)C(=O)[C@@H]32)cc1,2.0,4.3,0.0,-3.4,9.4,6.3,.,.,.,.
COc1cccc(-c2cc(C(=O)NCc3ccco3)c3ccccc3n2)c1,-1.0,5.0,-0.5,15.7,7.9,38.7,.,.,.,.
NC(=O)C1CCN(C(=O)c2cc(-c3ccc(Cl)cc3)nc3ccccc23)CC1,0.4,-0.2,-0.7,0.8,7.2,54.1*,22.6*,37.8,7.1,1.2
CCOc1cc(NC(=S)NCC2CCCO2)c(OCC)cc1NC(=O)c1ccc(OC)cc1 (configuration not stated),-0.9,-5.4,-4.0,6.7,1.1,-4.6,.,.,.,.
C=CS(=O)(=O)c1c2cc(OC)ccc2nc2ccc(OC)cc12,0.1,28.1,0.8,-18.6,-0.2,-2.4,.,.,.,.
CCOc1ccc(CN2CCN(Cc3cccn3-c3ncccn3)CC2CCO)cc1 (configuration not stated),-0.3,-123.1,1.3,10.2,0.7,-10.3,.,.,.,.
COc1ccc(CCN(C(=O)c2snc(C(N)=O)c2N)C(C(=O)NCC2CCCO2)c2ccc(F)cc2)cc1OC (configuration not stated),0.3,2.3,-7.3,28.2,22.6,58.4*,30.7*,44.1,8.8,9.5
CCc1cccc2c(C(=O)COC(=O)c3nn(C)c(=O)c4ccccc34)c[nH]c12,0.7,25.3,-0.8,9.3,25.5,57.6*,36.6*,48.5,13.7*,10.9
COc1ccc(CN(C)CC(=O)Nc2cccc(S(=O)(=O)N3CCCC3)c2)cc1F,-1.0,4.4,-4.3,12.8,16.2,63.8*,8.1,5.6,-0.2,-2.1
Cc1ccc(CNC2CCCCC2)s1,2.2,7.9,0.9,-1.2,-0.7,2.1,.,.,.,.
CN(CCc1ccccn1)C(=O)CC1C(=O)NCCN1Cc1ccc(-c2ccccc2)cc1 (configuration not stated),2.3,20.3,-1.9,17.5,6.7,-15.5,.,.,.,.
Cc1cccc(C)c1-c1ccc(CN2C(CC(C)C)C(=O)N(Cc3cn(CCO)nn3)CCS2(=O)=O)cc1 (configuration not stated),5.6,5.2,5.1,21.4,33.6,90.2*,53.0*,67.3*,20.8*,18.6
SMILES,MC4R barr agon,Beta2AR agonist,HTR2A ag,MC4R antagonist,TAAR1 agonist,TAAR1 antagonist,TAAR1 nonsel count,TAAR1 ant conf,Ga16 nonsel ag,TAAR1 ag counter
C[C@@H]1CN([C@@H](C)CO)C(=O)CCCn2cc(nn2)CO[C@H]1CN(C)C(=O)Nc1cccc(C(F)(F)F)c1,.,.,.,.,7.1,-0.9,.,.,.,.
CC(N)c1csc(Nc2ccc(C(=O)c3ccccc3)cc2)n1 (configuration not stated),0.6,.,3.6,6.5,27.6,-24.1,.,.,.,.
CC(=O)Nc1ccc(C(=O)N/N=C/c2ccccc2OCc2ccccc2)cc1,-2.6,-21.2,-7.9,-0.9,13.3,52.4*,31.7*,41.7,6.0,5.4
O=C(Oc1cncc(Cl)c1)c1ccco1,-2.1,-2.8,-3.5,-3.7,-0.5,-1.0,.,.,.,.
CCc1ccc(S(=O)(=O)N2CCN(C(=O)C3CCN(C(C)=O)CC3)CC2)cc1,0.4,4.2,8.9,-3.2,1.2,-12.7,.,.,.,.
O=C(Nc1c(F)cccc1F)c1cnc(N2CCN(c3ccccn3)CC2)c2ccccc12,1.1,-14.8,-0.2,-0.7,14.0,63.3*,34.6*,59.6*,6.7,4.9
Cc1ccc2cccc(OCC(=O)Nc3cccc(S(=O)(=O)N4CCCC4)c3)c2n1,-1.8,17.1,7.5,10.8,14.9,74.5*,33.6*,56.8*,9.4,7.1
